Columns and labels:
Format in all cases: in vivo, mouse
[1] = tested on: female WT Swiss mice; experiment: Safety profile and MTD in female WT Swiss mice; details: SC
Outline: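 A GLP-1 receptor agonist was injected subcutaneously into WT mice at 0.5 (~5 nmol), 3 (~30 nmol) or 10 mg/kg (~100 nmol) to check tolerability before the painting studies.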

[2] = tested on: female WT Swiss mice; experiment: Ip-GTT in WT Swiss mice; details: 6 days ([…]) after single SC 10 mg/kg; glucose 2 g/kg IP; naïve 21,354 ± 431
Outline: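 Female WT Swiss mice got a single subcutaneous injection of test compound at 10 mg/kg (~25 nmol). […] AUCs were compared by non-parametric t-tests.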

[3] = tested on: Lepob/ob obese mice; experiment: Efficacy in obese Lepob/ob mice after SC injection
Outline: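 Obese Lepob/ob mice (n = 6 per compound; 3 males, 3 females) got a single subcutaneous 10 mg/kg injection. Untreated non-obese C57BL/6J mice (3 males, 3 females) gave healthy baselines. Body weight was tracked as % change from Day 0. Blood glucose was read after 6 h fasting. IP glucose tolerance: 2 g/kg after 5–6 h fast. ITT: insulin 2.5 IU/kg at 240 h, AUC0–90 min, k-ITT. Analysis: two-way ANOVA and multiparametric t-tests.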

[4] = tested on: Lepob/ob obese mice; experiment: Efficacy in obese Lepob/ob mice after IP injection; details: single IP 10 mg/kg
Outline: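 Obese Lepob/ob mice got a single intraperitoneal 10 mg/kg injection of test compound; the other arm of the route comparison was subcutaneous. Body weight was tracked as % change from Day 0. Fasting blood glucose was measured. Insulin response was assessed 10 days post-injection.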

Semaglutide
dose from which hypoglycemia was observed ([1]; WT mice, doses 0.5, 3, 10 mg/kg): ≥ 0.5 mg/kg
MTD (maximum tolerated dose among the assessed range) ([1]; female WT Swiss mice): 10 mg/kg
Ip-GTT AUC0–120min [2]: 21,282 ± 795
body weight loss ([3]; for 3 days after single SC 10 mg/kg (~170 nmol), n = 6): about 8.3 ± 0.5%
duration of significant body weight loss ([3]; single SC 10 mg/kg): 3 days
duration of blood glucose down-regulation ([3]; single SC 10 mg/kg, both sexes combined): up to 10 days
duration of sustained body weight loss [4]: up to 7 days
fasting blood glucose lowering after 10 days ([4]; 240 h p.i.): no more efficacy
